Several values for one entry are separate records, joined by “and”; a condition that tells them apart may be missing. Identical values can stand only once.
Tested on: HEK-293T
Assay: Multiplex assay against HEK293T
Assay type: toxicity, cell-based
Details: human
Method in brief: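 Per cents of healthy-nucleus cells form the tubulin, mitochondrial-mass and membrane-permeability phenotype values. Live cells were stained at seeding with Hoechst33342, BioTracker Green Microtubule Cytoskeleton Dye, MitoTracker Red and Annexin V Alexa Fluor 680. After compound addition they were imaged on a CQ1 microscope at 37°C and 5% CO2, and CellPathfinder machine-learning gating split them into Hoechst high-intensity objects or normal cells, normal cells into healthy, pyknosed or fragmented nuclei, and pyknosed cells into mitotic or apoptotic.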

[1] = 12 h, 1 µM, compound concentration 1 uM
[2] = 12 h, 10 µM, compound concentration 10 uM
[3] = 24 h, 1 µM, compound concentration 1 uM
[4] = 24 h, 10 µM, compound concentration 10 uM
[5] = 48 h, 1 µM, compound concentration 1 uM
[6] = 48 h, 10 µM, compound concentration 10 uM

With COc1ccccc1N1CCN(C[C@@H](C(=O)NC(C)(C)C)c2ccccc2)CC1.Cl.Cl the “Population Apoptotic (%)” value [1] was 24% and 42%, the “Population Fragmented Nuclei (%)” value [1] was 7% and 4% and the “Population Healthy Nuclei (%)” value [1] was 77% and 76%. The “Population Hoechst High Intensity Objects (%)” value [1] was 7% and 6%, the “Population Membrane Permeable-Phenotype (%)” value [1] was 0% and the “Population Mitochondria Different-Phenotype (%)” value [1] was 48% and 77%. For the same molecule, the “Population Mitotic Cells (%)” value [1] was 75% and 57%, the “Population Normal (%)” value [1] was 92% and 93% and the “Population Pyknosed Nuclei (%)” value [1] was 14% and 19%. For the same molecule, the “Population Tubulin-Different-Phenotype (%)” value [1] was 47% and 35%, the “Total Cell Count” value [1] was 434 and 300 and the “Population Apoptotic (%)” value [2] was 62% and 58%. The “Population Fragmented Nuclei (%)” value [2] was 7% and 5%, the “Population Healthy Nuclei (%)” value [2] was 69% and the “Population Hoechst High Intensity Objects (%)” value [2] was 7% and 16%. For the same molecule, the “Population Membrane Permeable-Phenotype (%)” value [2] was 0%, the “Population Mitochondria Different-Phenotype (%)” value [2] was 88% and 79% and the “Population Mitotic Cells (%)” value [2] was 37% and 41%. The “Population Normal (%)” value [2] was 92% and 83%, the “Population Pyknosed Nuclei (%)” value [2] was 23% and 25% and the “Population Tubulin-Different-Phenotype (%)” value [2] was 74% and 59%. For the same molecule, the “Total Cell Count” value [2] was 333 and 231, the “Population Apoptotic (%)” value [3] was 19% and 34% and the “Population Fragmented Nuclei (%)” value [3] was 8% and 11%. The “Population Healthy Nuclei (%)” value [3] was 81% and 76%, the “Population Hoechst High Intensity Objects (%)” value [3] was 4% and 6% and the “Population Membrane Permeable-Phenotype (%)” value [3] was 0%. For the same molecule, the “Population Mitochondria Different-Phenotype (%)” value [3] was 31% and 54%, the “Population Mitotic Cells (%)” value [3] was 80% and 65% and the “Population Normal (%)” value [3] was 95% and 93%. The “Population Pyknosed Nuclei (%)” value [3] was 9% and 11%, the “Population Tubulin-Different-Phenotype (%)” value [3] was 29% and 28% and the “Total Cell Count” value [3] was 563 and 387. For the same molecule, the “Population Apoptotic (%)” value [4] was 45% and 66%, the “Population Fragmented Nuclei (%)” value [4] was 8% and the “Population Healthy Nuclei (%)” value [4] was 68% and 76%. For the same molecule, the “Population Hoechst High Intensity Objects (%)” value [4] was 7% and 14%, the “Population Membrane Permeable-Phenotype (%)” value [4] was 0% and the “Population Mitochondria Different-Phenotype (%)” value [4] was 77% and 73%. For the same molecule, the “Population Mitotic Cells (%)” value [4] was 54% and 33%, the “Population Normal (%)” value [4] was 92% and 85% and the “Population Pyknosed Nuclei (%)” value [4] was 23% and 15%. For the same molecule, the “Population Tubulin-Different-Phenotype (%)” value [4] was 61% and 48%, the “Total Cell Count” value [4] was 377 and 251 and the “Population Apoptotic (%)” value [5] was 22% and 38%. The “Population Fragmented Nuclei (%)” value [5] was 13% and 10%, the “Population Healthy Nuclei (%)” value [5] was 78% and 80% and the “Population Hoechst High Intensity Objects (%)” value [5] was 2% and 6%. The “Population Membrane Permeable-Phenotype (%)” value [5] was 1% and 0%, the “Population Mitochondria Different-Phenotype (%)” value [5] was 19% and 37% and the “Population Mitotic Cells (%)” value [5] was 77% and 61%. For the same molecule, the “Population Normal (%)” value [5] was 97% and 93%, the “Population Pyknosed Nuclei (%)” value [5] was 8% and 9% and the “Population Tubulin-Different-Phenotype (%)” value [5] was 18% and 20%. For the same molecule, the “Total Cell Count” value [5] was 908 and 480, the “Population Apoptotic (%)” value [6] was 50% and 62% and the “Population Fragmented Nuclei (%)” value [6] was 14% and 10%. The “Population Healthy Nuclei (%)” value [6] was 72% and 76%, the “Population Hoechst High Intensity Objects (%)” value [6] was 6% and 5% and the “Population Membrane Permeable-Phenotype (%)” value [6] was 0%. For the same molecule, the “Population Mitochondria Different-Phenotype (%)” value [6] was 59% and 58%, the “Population Mitotic Cells (%)” value [6] was 49% and 37% and the “Population Normal (%)” value [6] was 93% and 94%. For the same molecule, the “Population Pyknosed Nuclei (%)” value [6] was 13%, the “Population Tubulin-Different-Phenotype (%)” value [6] was 44% and 36% and the “Total Cell Count” value [6] was 467 and 375.
For CCCC(CCC)C(=O)O [VALPROIC ACID], the “Population Apoptotic (%)” value [1] was 39% and 28%, the “Population Fragmented Nuclei (%)” value [1] was 6% and 5% and the “Population Healthy Nuclei (%)” value [1] was 81% and 79%. For the same molecule, the “Population Hoechst High Intensity Objects (%)” value [1] was 6% and 5%, the “Population Membrane Permeable-Phenotype (%)” value [1] was 0% and the “Population Mitochondria Different-Phenotype (%)” value [1] was 29% and 46%. The “Population Mitotic Cells (%)” value [1] was 60% and 71%, the “Population Normal (%)” value [1] was 93% and 94% and the “Population Pyknosed Nuclei (%)” value [1] was 12% and 15%. For the same molecule, the “Population Tubulin-Different-Phenotype (%)” value [1] was 20% and 16%, the “Total Cell Count” value [1] was 513 and 367 and the “Population Apoptotic (%)” value [2] was 34% and 44%. For the same molecule, the “Population Fragmented Nuclei (%)” value [2] was 6% and 7%, the “Population Healthy Nuclei (%)” value [2] was 82% and 81% and the “Population Hoechst High Intensity Objects (%)” value [2] was 6%. The “Population Membrane Permeable-Phenotype (%)” value [2] was 0%, the “Population Mitochondria Different-Phenotype (%)” value [2] was 40% and 49% and the “Population Mitotic Cells (%)” value [2] was 66% and 55%. The “Population Normal (%)” value [2] was 93%, the “Population Pyknosed Nuclei (%)” value [2] was 11% and the “Population Tubulin-Different-Phenotype (%)” value [2] was 26% and 20%. The “Total Cell Count” value [2] was 455 and 446, the “Population Apoptotic (%)” value [3] was 28% and 45% and the “Population Fragmented Nuclei (%)” value [3] was 8% and 6%. For the same molecule, the “Population Healthy Nuclei (%)” value [3] was 78% and 83%, the “Population Hoechst High Intensity Objects (%)” value [3] was 4% and the “Population Membrane Permeable-Phenotype (%)” value [3] was 1% and 0%. The “Population Mitochondria Different-Phenotype (%)” value [3] was 22% and 26%, the “Population Mitotic Cells (%)” value [3] was 71% and 54% and the “Population Normal (%)” value [3] was 95%. The “Population Pyknosed Nuclei (%)” value [3] was 12% and 9%, the “Population Tubulin-Different-Phenotype (%)” value [3] was 16% and 10% and the “Total Cell Count” value [3] was 663 and 469. The “Population Apoptotic (%)” value [4] was 28% and 23%, the “Population Fragmented Nuclei (%)” value [4] was 9% and 8% and the “Population Healthy Nuclei (%)” value [4] was 81% and 86%. For the same molecule, the “Population Hoechst High Intensity Objects (%)” value [4] was 4% and 3%, the “Population Membrane Permeable-Phenotype (%)” value [4] was 0% and the “Population Mitochondria Different-Phenotype (%)” value [4] was 16% and 30%. For the same molecule, the “Population Mitotic Cells (%)” value [4] was 71% and 76%, the “Population Normal (%)” value [4] was 95% and 96% and the “Population Pyknosed Nuclei (%)” value [4] was 9% and 5%. The “Population Tubulin-Different-Phenotype (%)” value [4] was 15% and 11%, the “Total Cell Count” value [4] was 649 and 593 and the “Population Apoptotic (%)” value [5] was 19% and 36%. For the same molecule, the “Population Fragmented Nuclei (%)” value [5] was 14% and 10%, the “Population Healthy Nuclei (%)” value [5] was 78% and 81% and the “Population Hoechst High Intensity Objects (%)” value [5] was 2% and 3%. The “Population Membrane Permeable-Phenotype (%)” value [5] was 3% and 1%, the “Population Mitochondria Different-Phenotype (%)” value [5] was 11% and 17% and the “Population Mitotic Cells (%)” value [5] was 80% and 63%. For the same molecule, the “Population Normal (%)” value [5] was 97% and 96%, the “Population Pyknosed Nuclei (%)” value [5] was 6% and 8% and the “Population Tubulin-Different-Phenotype (%)” value [5] was 9% and 10%. The “Total Cell Count” value [5] was 1112 and 700, the “Population Apoptotic (%)” value [6] was 21% and 27% and the “Population Fragmented Nuclei (%)” value [6] was 15% and 13%. For the same molecule, the “Population Healthy Nuclei (%)” value [6] was 79% and 82%, the “Population Hoechst High Intensity Objects (%)” value [6] was 3% and 1% and the “Population Membrane Permeable-Phenotype (%)” value [6] was 1% and 2%. The “Population Mitochondria Different-Phenotype (%)” value [6] was 11% and 12%, the “Population Mitotic Cells (%)” value [6] was 78% and 72% and the “Population Normal (%)” value [6] was 96% and 98%. The “Population Pyknosed Nuclei (%)” value [6] was 5% and 4%, the “Population Tubulin-Different-Phenotype (%)” value [6] was 9% and 6% and the “Total Cell Count” value [6] was 1088 and 947.

From ChEMBL document CHEMBL5724801, “EUbOPEN Chemogenomics Library - Multiplex” (2024)
